# Data taken from article PMC8179362 (Chemical Science, 2021).
# Columns and labels:
# [1] = test system: P. mirabilis (UNC KPC 170), IMP; experiment: Carbapenem; assay type: cell-based; settings: tested using meropenem (footnote a)
# Summary of the method: (§1)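 Clinical Enterobacterales isolates producing MBLs. Carbapenem MIC was determined for the carbapenem alone and in the presence of test compound, and the shift in MIC was assessed. Imipenem was the carbapenem for most strains. Morganellaceae strains were tested with meropenem instead, because of their intrinsic reduced susceptibility to imipenem.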
# E. coli (8.68), NDM-1 = experiment: Imipenem MIC, broth microdilution, clinical isolate; assay type: cell-based; settings: for MIC of imipenem (IMI) + MMTZ: E. coli (8.68), NDM-1, MMTZ at constant 100 mg/L
# Summary of the method: as §1
# [2] = test system: Enterobacter spp. (42713), IMP; experiment: as above; assay type: cell-based; settings: for MIC of imipenem (IMI) + MMTZ: Enterobacter spp. (42713), IMP, MMTZ at constant 100 mg/L
# Summary of the method: as §1
# [3] = test system: K. pneumoniae (LC 82), IMP-13; experiment: as above; assay type: cell-based; settings: MMTZ at constant 100 mg/L
# Summary of the method: as §1
# HEK293 = experiment: Cytotoxicity, MTT assay; assay type: cell-based, human; settings: 260, 355 and 530 μM, 24 hs
# NDM-1 = NDM-1 (Klebsiella pneumoniae, UniProt C7C422); experiment: Imipenem hydrolysis by purified NDM-1, competitive inhibition model; assay type: biochemical; settings: for Fold more active against NDM-1 than its enantiomer / Fold more potent NDM-1 inhibitor than L-BTZ-1: ratio of Ki values
# NDM-1, sequence (C7C422 29-270, looked up, species assumed): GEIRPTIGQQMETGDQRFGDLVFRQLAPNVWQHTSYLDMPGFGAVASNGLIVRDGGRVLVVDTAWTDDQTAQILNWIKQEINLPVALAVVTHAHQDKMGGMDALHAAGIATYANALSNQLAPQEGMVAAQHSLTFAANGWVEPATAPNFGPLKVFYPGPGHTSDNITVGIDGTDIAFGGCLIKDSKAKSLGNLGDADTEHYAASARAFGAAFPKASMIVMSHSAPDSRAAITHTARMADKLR
# [4] = target: E. coli cells expressing NDM-1 (Klebsiella pneumoniae, UniProt C7C422); assay type: cell-based
# E. coli cells expressing NDM-1, sequence (C7C422 29-270, looked up): as the sequence (C7C422 29-270, looked up, species assumed) above
# [5] = test system: K. aerogenes (6915), VIM-2; experiment: Imipenem MIC, broth microdilution, clinical isolate; assay type: cell-based; settings: MMTZ at constant 100 mg/L
# Summary of the method: as §1
# [6] = test system: K. pneumoniae (1.37), NDM; experiment: as above; assay type: cell-based; settings: MMTZ at constant 100 mg/L
# Summary of the method: as §1
# VIM-2 = VIM-2 (Escherichia coli, UniProt Q5U7L7); experiment: Imipenem hydrolysis by purified VIM-2, competitive inhibition model; assay type: biochemical
# [7] = test system: K. pneumoniae (5639), VIM-24; experiment: Imipenem MIC, broth microdilution, clinical isolate; assay type: cell-based; settings: MMTZ at constant 100 mg/L
# Summary of the method: as §1
# IMP-1 = IMP-1 (Serratia marcescens, UniProt P52699); experiment: Imipenem hydrolysis by purified IMP-1, competitive inhibition model; assay type: biochemical
# IMP-1, sequence (P52699 19-246, looked up, species assumed): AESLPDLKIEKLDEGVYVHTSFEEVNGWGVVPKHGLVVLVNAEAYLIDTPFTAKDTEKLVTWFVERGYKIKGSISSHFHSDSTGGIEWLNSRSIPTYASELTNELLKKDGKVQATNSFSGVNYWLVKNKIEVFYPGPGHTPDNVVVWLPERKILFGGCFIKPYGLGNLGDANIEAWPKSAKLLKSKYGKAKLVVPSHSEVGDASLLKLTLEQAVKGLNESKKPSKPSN
# [8] = test system: K. pneumoniae (6907), VIM-2; experiment: Imipenem MIC, broth microdilution, clinical isolate; assay type: cell-based; settings: MMTZ at constant 100 mg/L
# Summary of the method: as §1
# [9] = test system: clinical isolates producing MBLs; experiment: Antimicrobial susceptibility testing, statements on the whole panel; assay type: cell-based; settings: MMTZ at constant 100 mg/L, Enterobacterales clinical isolates
# Summary of the method: as §1
# [10] = Chemical stability in PBS; assay type: physicochemical; settings: PBS pH 7.2, 27 °C
# VERO = experiment: Cytotoxicity, MTT assay; assay type: cell-based, African green monkey; settings: 260, 355 and 530 μM, 24 hs
# L929 = experiment: Cytotoxicity, MTT assay; assay type: cell-based, mouse; settings: 260, 355 and 530 μM, 24 hs
SMILES,Ki (NDM-1),IC50 [4],MIC of imipenem (IMI) + MMTZ [5],MIC of imipenem (IMI) + MMTZ [6],Ki (VIM-2),MIC of imipenem (IMI) + MMTZ [7],Ki (IMP-1),MIC of imipenem (IMI) + MMTZ [2],MIC of imipenem (IMI) + MMTZ [8],"MIC of imipenem (IMI) + MMTZ (E. coli (8.68), NDM-1)",other results
"C[C@@H](O)[C@H]1C(=O)N2C(C(=O)O)=C(SCCN=CN)C[C@H]12 [IMI, imipenem, reference compound]",–,–,–,–,–,–,–,–,–,–,"MIC of carbapenem alone (column IMI) [1]: 16 µg/mL; MIC (E. coli (8.68), NDM-1; Escherichia coli, read-out: MIC of imipenem (IMI) alone): 64 µg/mL; MIC ([2]; Enterobacter, read-out: MIC of imipenem (IMI) alone): 16 µg/mL"
"CCOC(=O)[C@]1(CS)N[C@H](C(=O)O)CS1 [L-anti-1a, (2S,4R)-2-(ethoxycarbonyl)-2-(mercaptomethyl)thiazolidine-4-carboxylic acid]",5200 ± 700 nM,54000 ± 4000 nM,4 µg/mL,8 µg/mL,380 ± 50 nM,8 µg/mL,1000 ± 200 nM,16 µg/mL,2 µg/mL,–,MIC of imipenem (IMI) + MMTZ [3]: 0.5 µg/mL; Cytotoxicity (cell viability) (HEK293): more selectively toxic towards the HEK293 cell line
"CCOC(=O)[C@@]1(CS)N[C@@H](C(=O)O)C(C)(C)S1 [D-anti-1b, (2R,4S)-2-(Ethoxycarbonyl)-2-(mercaptomethyl)-5,5-dimethylthiazolidine-4-carboxylic acid]",3100 ± 300 nM,210000 ± 10000 nM,2 µg/mL,8 µg/mL,900 ± 100 nM,1 µg/mL,930 ± 80 nM,8 µg/mL,1 µg/mL,16 µg/mL,Reduction in MIC values of imipenem [9]: up to 16 fold; Degradation in PBS by LCMS ([10]; 6 h): did not hydrolyse to penicillamine and the main degradation product was the disulphide derivative; Intact MMTZ remaining ([10]; after 6 hours): 88%
"CCOC(=O)[C@@]1(CS)N[C@@H](C(=O)O)CS1 [D-anti-1a, (2R,4S)-2-(ethoxycarbonyl)-2-(mercaptomethyl)thiazolidine-4-carboxylic acid]",2500 ± 500 nM,64000 ± 5000 nM,2 µg/mL,8 µg/mL,390 ± 40 nM,4 µg/mL,1300 ± 100 nM,8 µg/mL,2 µg/mL,16 µg/mL,Cytotoxicity (cell viability) (VERO): induced a decline in cell viability percentages in almost all conditions; Cytotoxicity (cell viability) (HEK293): induced a decline in cell viability percentages in almost all conditions; Cytotoxicity (cell viability) (L929): induced a decline in cell viability percentages in almost all conditions
"CCOC(=O)[C@@]1(CS)N[C@H](C(=O)O)C(C)(C)S1 [L-syn-1b, (2R,4R)-2-(Ethoxycarbonyl)-2-(mercaptomethyl)-5,5-dimethylthiazolidine-4-carboxylic acid]",8000 ± 1000 nM,230000 ± 30000 nM,4 µg/mL,–,3600 ± 400 nM,8 µg/mL,6000 ± 600 nM,16 µg/mL,4 µg/mL,32 µg/mL,MIC of imipenem (IMI) + MMTZ [3]: 1 µg/mL
"CCOC(=O)[C@]1(CS)N[C@H](C(=O)O)C(C)(C)S1 [L-anti-1b, (2S,4R)-2-(Ethoxycarbonyl)-2-(mercaptomethyl)-5,5-dimethylthiazolidine-4-carboxylic acid]",440 ± 60 nM,160000 ± 10000 nM,2 µg/mL,8 µg/mL,750 ± 90 nM,4 µg/mL,460 ± 50 nM,8 µg/mL,1 µg/mL,16 µg/mL,Fold more active against NDM-1 than its enantiomer (NDM-1): 7 fold; Fold more potent NDM-1 inhibitor than L-BTZ-1 (NDM-1): 12 fold
"CCOC(=O)[C@]1(CS)N[C@@H](C(=O)O)C(C)(C)S1 [D-syn-1b, (2S,4S)-2-(Ethoxycarbonyl)-2-(mercaptomethyl)-5,5-dimethylthiazolidine-4-carboxylic acid]",–,–,4 µg/mL,8 µg/mL,1900 ± 100 nM,8 µg/mL,2000 ± 200 nM,8 µg/mL,4 µg/mL,32 µg/mL,Fold more active against NDM-1 than its enantiomer (NDM-1): 13 fold; Fold more potent NDM-1 inhibitor than L-BTZ-1 (NDM-1): 12 fold
